Compound activity from PubChem.
SENP8 block-1: SENP8 (human) protease inhibition; Q96LD8; recombinant SENP8, Nedd8 substrate fluorescence; inhibition, % at 20 µM; 0.64% of 360,000 active; AID 602440; in the data active = inhibition mostly above about 40%, no sharp cut-off; inactive = mostly below about 27%
Target sequence (Q96LD8 whole entry, looked up): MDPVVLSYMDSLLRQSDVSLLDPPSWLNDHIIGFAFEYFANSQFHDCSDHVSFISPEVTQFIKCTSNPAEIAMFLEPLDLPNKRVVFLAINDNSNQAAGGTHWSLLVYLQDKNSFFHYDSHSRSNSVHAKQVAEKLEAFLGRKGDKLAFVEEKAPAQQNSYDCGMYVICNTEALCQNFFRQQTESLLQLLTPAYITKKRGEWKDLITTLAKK
SENP6 block: blocks the human protease SENP6; Recombinant SENP6 catalytic domain, aminoluciferin luminescence; inhibition, % at 10 µM; 1.8% of 330,000 active; AID 2599;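 active = inhibition above about 50% at the single tested dose, limit read from the data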;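 note: plate controls were DMSO wells with enzyme for no effect and DMSO wells lacking enzyme for full effect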
SENP1 inh: SENP1 (human) catalytic domain inhibition. inhibition, % at 10 µM. 0.21% of 360,000 active. Q9P0U3. AID 624204. recombinant SENP1 catalytic domain, CyPet-SUMO1-YPet FRET cleavage;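 active = inhibition at least 30% at 10 µM, raw YFP signal under a set limit, fluorescence ratio 0.5 to 1.5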;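 note: 0% = enzyme with DMSO and 100% = no enzyme wells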
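material = recombinant human SENP1 catalytic domain, His6-tagged | quantity = 20 pM enzyme | reagent = 25 nM SUMO1 FRET substrate | compound dosing = 10 µM single point, 0.5% DMSO | timing = 50 min enzyme reaction, room temperature, light-protected | detection = FRET, CFP and YFP emission | control set = no-enzyme low, enzyme-DMSO high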
SENP8 block-2: inhibitors of human SENP8 protease; Q96LD8; purified SENP8, Z-RLRGG-aminoluciferin cleavage, luminescence; inhibition, % at 10 µM; 1.2% of 330,000 active; AID 2540; in the data active = inhibition above about 50%
SENP7 inh: inhibitors of human SENP7 protease | recombinant SENP7, Z-RLRGG-aminoluciferin luminescence, 40 min | inhibition, % at 5 µM | 1.5% of 330,000 active | AID 434973;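 active = inhibition above about 50% at the single test dose, limit read from the data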;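 note: plate controls were DMSO with enzyme for no effect and no enzyme buffer wells for full effect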
Target sequence (Q9BQF6 706-1050 limits assumed): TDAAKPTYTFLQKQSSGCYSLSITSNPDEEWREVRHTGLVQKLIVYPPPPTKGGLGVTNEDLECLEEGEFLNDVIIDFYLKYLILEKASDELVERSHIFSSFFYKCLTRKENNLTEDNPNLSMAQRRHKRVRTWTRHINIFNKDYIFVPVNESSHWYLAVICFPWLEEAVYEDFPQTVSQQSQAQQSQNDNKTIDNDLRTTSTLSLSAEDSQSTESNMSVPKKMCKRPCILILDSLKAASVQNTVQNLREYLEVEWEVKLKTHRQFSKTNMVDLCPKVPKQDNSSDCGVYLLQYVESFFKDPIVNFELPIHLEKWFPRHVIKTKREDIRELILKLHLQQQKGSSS
SENP8 confirm: human SENP8 inhibition, confirmed; Recombinant SENP8, Z-RLRGG-aminoluciferin luminescence, 60 min; inhibition, % at 12.5 µM; shares compounds with SENP7 inh; 40% of 6,200 active; AID 488912;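 active = mean inhibition across replicates above about 50%, limit read from the data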
SENP6 conf: confirmation of human SENP6 protease inhibitors. shares compounds with SENP7 inh. recombinant SENP6, Z-RLRGG-aminoluciferin luminescence. inhibition, % at 12.5 µM. 58% of 6,200 active. AID 488915
SENP7 conf: confirmation of human SENP7 protease inhibitors; AID 488917; 69% of 6,200 active; shares compounds with SENP7 inh; recombinant SENP7, Z-RLRGG-aminoluciferin luminescence, 40 min; inhibition, % at 12.5 µM
Casp3 SENP sel: inhibits human caspase-3 in SENP selectivity test | shares compounds with SENP7 inh | inhibition, % at 12.5 µM | purified caspase-3, Z-DEVD-aminoluciferin luminescence, 60 min | 60% of 6,200 active;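 active = mean inhibition above about 50%, limit read from the data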;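 note: plate controls were enzyme with DMSO for no effect and wells without caspase-3 for full effect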
SENP luc ctr: counter-screen for SENP inhibitors: luminescence interference; shares compounds with SENP7 inh; Pre-incubated SENP8/Z-RLRGG-aminoluciferin, luciferase luminescence interference; inhibition, % at 12.5 µM; 39% of 6,200 active; AID 488919;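 active = mean inhibition above about 50% when retested at one dose, limit read from the data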;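 note: plate controls were DMSO wells with completed reaction for no effect and substrate without enzyme for full effect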
Starred values were filed as active, the others as inactive; / = no result given. Most compounds without a hit are left out; they make up all but 2.5% or so of the library.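 Rule for the calls, unless noted: active = mean inhibition above about 50% in the one-dose retest (limit read from the data); inactive = the rest.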

SMILES	SENP8 block-1	SENP6 block	SENP1 inh	SENP8 block-2	SENP7 inh	SENP8 confirm	SENP6 conf	SENP7 conf	Casp3 SENP sel	SENP luc ctr
COc1cccc(/C=C/C(=O)c2ccc3c(c2)OCO3)c1OC	9.9	11.4	-1.3	-4.4	-1.6	/	/	/	/	/
COc1ccc2cc3cc(C(=O)N(C)C4CCCCC4)oc3nc2c1	-400.2	59.5*	-1.3	52.2*	60.5*	6.0	4.5	32.4	37.7	-1.0
CCNc1nc(NOC)nc(OCC#N)n1	14.9	4.6	2.8	2.9	14.9	/	/	/	/	/
Cc1ccc(C(=O)NN=Cc2ccc3c(c2)OCO3)cc1	-127.4	/	1.2	/	/	/	/	/	/	/
Nc1ccc(Sc2ccccc2Cl)nc1	13.9	0.6	2.1	0.8	-2.5	/	/	/	/	/
Cc1ccc(CCNC(=O)c2coc3nc4ccccc4nc23)cc1	-493.4	3.0	9.6	-7.6	-5.2	/	/	/	/	/
COc1cccc(NC(=O)c2ccccc2-c2ccccc2)c1	3.1	-0.2	0.8	9.9	0.1	/	/	/	/	/
CCN(CC(=O)NC1CCS(=O)(=O)C1)C(C)C(=O)Nc1ccc(F)cc1 (stereo unspecified)	8.0	-6.3	-1.3	7.4	8.2	/	/	/	/	/
COc1ccc(NC(=O)c2nc3ccccc3s2)cc1	8.7	94.8*	0.4	94.5*	97.2*	4.4	97.5*	102.5*	93.5*	75.2*
O=C1C(Nc2ccccc2)=C(N2CCCCC2)C(=O)c2ccccc21	83.1*	85.7*	-95.7	58.6*	61.4*	62.8*	79.0*	58.3*	95.0*	6.5
O=C(Nc1ccc(C#Cc2ccccc2)cc1)C1CC1	7.6	46.9	0.7	25.8	68.4*	9.4	40.1	63.6*	26.0	4.6
O=c1c2c(nc3cc(-c4cccc(Cl)c4)[nH]n13)CCC2	-269.5	50.2*	0.5	45.3	56.5*	-24.9	-10.8	11.6	19.6	-8.1
O=S(=O)(c1ccccc1C(F)(F)F)N1CCOCC1	21.3	-1.6	2.0	-7.6	-6.8	/	/	/	/	/
COc1ccc(C(=O)/C=C/c2ccc(N3CCCCC3)c([N+](=O)[O-])c2)cc1	20.0	-26.3	4.5	-7.3	0.8	/	/	/	/	/
CCc1ccccc1N1C(=O)C2CC=CCC2C1=O (stereo unspecified)	17.8	-11.0	7.7	-9.1	0.1	/	/	/	/	/
C/C(=N\Nc1nc(-c2ccccc2O)nc2ccccc12)c1ccccc1	18.5	-31.0	3.3	-12.7	-2.3	/	/	/	/	/
O=C(Nc1ccc(N2CCCCC2)cc1)c1ccc(F)cc1	12.1	78.9*	1.8	67.9*	83.2*	10.8	13.9	19.6	47.4	10.3
CCC(C)NC(=O)c1nn(Cc2ccccc2)c(=O)c2ccccc12 (stereo unspecified)	2.7	-9.2	-0.6	-9.3	3.7	/	/	/	/	/
Cc1cc(C)nc(NNS(=O)(=O)c2ccc(Cl)cc2)n1	8.9	-3.7	0.6	4.6	5.0	/	/	/	/	/
Cc1c(Cl)cccc1NC(=S)NC1CCN(C(C)C)CC1	4.5	-8.2	-0.6	-8.4	-4.6	/	/	/	/	/
COc1ccc(C2/C(=C(/O)c3ccc(Br)cc3)C(=O)C(=O)N2C)cc1OC (stereo unspecified)	12.2	6.5	2.2	-4.8	58.0*	4.5	5.3	0.4	-0.2	1.3
COc1ccc(C(=O)Nc2nnc(-c3ccco3)s2)cc1	-292.6	88.2*	-3.2	78.0*	94.7*	-23.7	10.6	42.9	24.9	1.9
CCOc1ccc(/C=C2\SC(=S)N(CCC(=O)O)C2=O)cc1	16.3	98.6*	-25.0	96.7*	59.9*	97.4*	99.8*	102.7*	48.7	92.4*
N#CC(c1ccc(Cl)cc1)c1ccc(Cl)nn1 (stereo unspecified)	23.0	-10.2	2.2	4.5	-7.8	/	/	/	/	/
COc1ccc(NC(=O)c2sc(NC(=O)COc3ccccc3)nc2C)cc1	10.7	67.6*	1.1	58.8*	0.2	-4.6	53.5*	96.1*	81.7*	26.3
SMILES	SENP8 block-1	SENP6 block	SENP1 inh	SENP8 block-2	SENP7 inh	SENP8 confirm	SENP6 conf	SENP7 conf	Casp3 SENP sel	SENP luc ctr
O=C(Nc1nnc(SCc2ccccc2)s1)c1cccc([N+](=O)[O-])c1	16.1	84.2*	1.1	70.5*	21.8	68.5*	66.5*	83.0*	53.4*	43.8
Cc1[nH]n(-c2ccc([N+](=O)[O-])cc2)c(=O)c1C=NCCN1CCN(C(=O)c2ccc(Br)cc2)CC1	30.8	63.8*	2.2	49.4	88.5*	19.1	16.3	11.5	55.1*	56.3*
COc1cccc(C(=O)Nc2sc3c(c2C(=O)O)CCCC3)c1	-123.5	88.8*	-1.4	84.1*	21.7	35.8	74.3*	68.2*	78.8*	10.0
O=C(Nc1ccc2ccccc2c1)c1cccc(F)c1	10.5	46.6	3.0	60.3*	73.4*	12.3	58.8*	87.1*	40.8	-1.2
Cc1onc(-c2ccccc2Cl)c1-c1nc(-c2ccncc2)no1	12.3	-12.0	0.3	-1.1	0.9	/	/	/	/	/
CC1=NN(C(N)=S)C(=O)C1N=Nc1ccc(Br)cc1 (stereo unspecified)	35.7	96.3*	3.6	92.2*	74.1*	25.9	40.4	27.4	40.0	23.3
CCOC(=O)Cn1nc(C)n(-c2ccc(C)cc2)c1=O	5.4	-3.0	-0.1	7.0	101.1*	2.9	1.4	-1.2	0.4	-1.1
Cc1cc(C)c(NC(=O)CSc2nnc(-c3ccncc3)n2Cc2ccco2)c(C)c1	10.7	-26.5	1.1	-7.1	69.9*	7.2	8.5	1.1	4.5	1.8
CC(C)C1Nc2ccc(C(=O)NC3CCCCC3)cc2NC1=O (stereo unspecified)	-39.4	-42.3	0.2	-3.4	7.9	/	/	/	/	/
O=c1c2c(nc3cc(-c4ccc(Cl)cc4)[nH]n13)CCS2	-397.0	88.0*	-37.5	84.8*	72.8*	-2.0	2.5	4.1	24.2	12.2
CN(C(=O)c1cccc(NC(=O)Cc2cccc(NC(=O)C3CCN(C(=O)c4ccccc4)CC3)c2)c1)C1CC1	5.2	/	3.0	/	/	/	/	/	/	/
COc1cc(C(=O)N=c2sc3c(C)ccc(OC)c3n2C)cc(OC)c1OC	-396.6	24.4	1.0	8.5	76.9*	7.4	5.6	22.8	-0.3	-11.0
NC1CCN(c2c(F)cc3c(=O)c(C(=O)O)cn(C4CC4)c3c2Cl)C1 (stereo unspecified)	-17.7	-9.3	1.3	-4.9	66.9*	-2.7	4.5	-4.8	-1.9	-6.5
Cc1c(OC(C)C(=O)NCc2ccncc2)ccc2c3c(c(=O)oc12)CCCC3 (stereo unspecified)	-149.1	9.4	-0.7	0.5	5.0	/	/	/	/	/
CC(=Nc1ccccc1)c1sc2ccccc2c1O	-75.9	85.2*	-24.3	80.3*	75.7*	88.3*	88.5*	98.5*	76.9*	75.7*
